The source of these data is ChEMBL document CHEMBL4196137, “Abyssomicin Monomers and Dimers from the Marine-Derived Streptomyces koyangensis SCSIO 5802” (J Nat Prod, 2018).

As a reminder, the inhibition is the relative decrease from the control value, in per cent. Broadly, the MIC is the smallest concentration in the dilution series that meets the test's criterion for growth inhibition. By IC50 is commonly meant the point on the concentration scale where inhibition reaches its midpoint.

≈ marks a conversion by molar mass, not a printed value.

One assay has as its system Herpesviridae sp. In words: Antiviral activity against Herpes simplex virus assessed as inhibition of viral replication at 10 uM relative to control. It counts as functional.
Assay [1] deals with Staphylococcus aureus. Nature of the assay: Antimicrobial activity against Staphylococcus aureus ATCC 29213 by two-fold serial dilution method. It counts as functional. In short, it runs like this: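 MIC measured by 2-fold serial broth dilution in Mueller-Hinton broth, following CLSI standard methods.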
The next assay deals with Enterococcus faecalis. In words: Antimicrobial activity against Enterococcus faecalis ATCC 29212 by two-fold serial dilution method. It counts as functional. In outline: (§1)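 MIC by 2-fold serial broth dilution in Mueller-Hinton broth, following CLSI standard methods; panel run alongside S. aureus ATCC 29213 and E. faecalis ATCC 29212.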
Assay [2] concerns Staphylococcus aureus. Nature of the assay: Antimicrobial activity against methicillin-resistant Staphylococcus aureus isolate 1862 by two-fold serial dilution method. Format: functional. In short, it runs like this:
as §1

Assay [3] concerns Staphylococcus aureus. In words: Antimicrobial activity against methicillin-resistant Staphylococcus aureus isolate shhs-A1 by two-fold serial dilution method. It counts as functional. In outline:
as §1

The subject of assay [4] is Staphylococcus aureus. Nature of the assay: Antimicrobial activity against methicillin-resistant Staphylococcus aureus isolate 699 by two-fold serial dilution method. Format: functional. In outline:
as §1

For assay [5], the system named is Vesicular stomatitis virus. In words: Antiviral activity against Vesicular stomatitis virus infected in African green monkey Vero cells after 16 hrs by fluorescence microscopy. Format: functional, organism-based.

On to `C[C@H]1CC/C(O)=C2/C(=O)O[C@@]34C=C[C@]5(C1=O)[C@H](O)[C@@](C)(O[C@]235)[C@@H](C)C4`, for which the inhibition at 10 µM with Herpesviridae sp. came out at 31%.

As for `C[C@H]1CC/C(O)=C2/C(=O)O[C@]34C[C@H](C)[C@]5(C)O[C@]23[C@H](C1=O)[C@@H](S[C@H]1[C@H]2[C@H](O)[C@@]3(C)O[C@@]67/C(=C(/O)CC[C@H](C)C(=O)[C@H]16)C(=O)O[C@@]27C[C@@H]3C)[C@H]4[C@@H]5O`, the minimal inhibitory concentration (MIC) in the assay with Staphylococcus aureus [1] was 32 µg/mL (≈ 44 µM); in the assay with Enterococcus faecalis it was 32 µg/mL (≈ 44 µM); against Staphylococcus aureus [2], 16 µg/mL (≈ 22 µM); against Staphylococcus aureus [3], 16 µg/mL (≈ 22 µM); with Staphylococcus aureus [4] it was 16 µg/mL (≈ 22 µM). The molecule further registered a half-inhibitory concentration (IC50) in assay [5] of 24 µM.

`C[C@H]1CCC(=O)C2=C3O[C@@]4(C)[C@@H](C)C[C@]3(OC2=O)[C@@H]([C@H](S[C@H]2[C@H]3[C@H](O)[C@@]5(C)O[C@@]67/C(=C(/O)CC[C@H](C)C(=O)[C@H]26)C(=O)O[C@@]37C[C@@H]5C)CC1=O)[C@@H]4O`: the minimum inhibitory concentration (MIC) in the assay with Staphylococcus aureus [1] stood at 32 µg/mL (≈ 44 µM); against Enterococcus faecalis, 32 µg/mL (≈ 44 µM); with Staphylococcus aureus [2], 16 µg/mL (≈ 22 µM); against Staphylococcus aureus [3] it was 16 µg/mL (≈ 22 µM); with Staphylococcus aureus [4], 16 µg/mL (≈ 22 µM). This molecule also had a concentration for half-maximal inhibition (IC50) in assay [5] of 19 µM.

Turning to `CC1(C)S[C@@H]2[C@H](NC(=O)[C@H](N)c3ccccc3)C(=O)N2[C@H]1C(=O)O` [AMPICILLIN], the MIC in the assay with Staphylococcus aureus [1] came out at 0.25 µg/mL (≈ 0.715 µM); against Enterococcus faecalis it was 16 µg/mL (≈ 45.8 µM); against Staphylococcus aureus [2], 0.125 µg/mL (≈ 0.358 µM); in the assay with Staphylococcus aureus [3] it was 64 µg/mL (≈ 183 µM); in the assay with Staphylococcus aureus [4] it was 4 µg/mL (≈ 11.4 µM).

`CN[C@H](CC(C)C)C(=O)N[C@H]1C(=O)N[C@@H](CC(N)=O)C(=O)N[C@H]2C(=O)N[C@H]3C(=O)N[C@H](C(=O)N[C@H](C(=O)O)c4cc(O)cc(O)c4-c4cc3ccc4O)[C@H](O)c3ccc(c(Cl)c3)Oc3cc2cc(c3O[C@@H]2O[C@H](CO)[C@@H](O)[C@H](O)[C@H]2O[C@H]2C[C@](C)(N)[C@H](O)[C@H](C)O2)Oc2ccc(cc2Cl)[C@H]1O` [VANCOMYCIN]: the MIC was found to be 0.25 µg/mL (≈ 0.173 µM) in the assay with Staphylococcus aureus [1], 0.25 µg/mL (≈ 0.173 µM) in the assay on Enterococcus faecalis, 0.125 µg/mL (≈ 0.0863 µM) in the assay with Staphylococcus aureus [2] and 0.125 µg/mL (≈ 0.0863 µM) with Staphylococcus aureus [4].
